Read-outs that look alike come from different tables or passages of the source.
Tests used:
QQQQ receptor = QQQQ receptor (Salmonella typhimurium, UniProt P02941, E302Q/E491Q); assay: L-aspartate binding to QQQQ receptor; conditions: given binding constant for QQQQ receptor
[1] = molecular target: aspartate receptor QEEE receptor–kinase signaling complex (Salmonella typhimurium, UniProt P02941, Q309E); assay: in vitro receptor-coupled kinase assay, attractant titration, QEEE receptor; type: biochemical, S. typhimurium
[2] = molecular target: aspartate receptor EQEE receptor–kinase signaling complex (Salmonella typhimurium, UniProt P02941, E302Q/Q295E/Q309E); assay: in vitro receptor-coupled kinase assay, attractant titration, EQEE receptor; type: biochemical, S. typhimurium
[3] = molecular target: aspartate receptor EEQE receptor–kinase signaling complex (Salmonella typhimurium, UniProt P02941, Q295E); assay: in vitro receptor-coupled kinase assay, attractant titration, EEQE receptor; type: biochemical, S. typhimurium
[4] = molecular target: aspartate receptor EEEQ receptor–kinase signaling complex (Salmonella typhimurium, UniProt P02941, E491Q/Q295E/Q309E); assay: in vitro receptor-coupled kinase assay, attractant titration, EEEQ receptor; type: biochemical, S. typhimurium
[5] = molecular target: aspartate receptor QEQE (wild type) receptor–kinase signaling complex (Salmonella typhimurium, UniProt P02941); assay: in vitro receptor-coupled kinase assay, attractant titration, QEQE; type: biochemical, S. typhimurium
Outline: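 Native E. coli membranes carrying the receptor (about 10% of total protein) were mixed with purified CheA, CheW and excess CheY to reconstitute the signaling complex, with receptor in the low micromolar range. Kinase activity was read as radiolabeled phospho-CheY at 10-s initial-rate points across α-methyl-aspartate concentrations, normalized to the no-attractant maximum, with three measurements per point. K1/2 and Hill coefficient came from a multisite Hill fit using free attractant concentration.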

[6] = molecular target: aspartate receptor QQEE receptor–kinase signaling complex (Salmonella typhimurium, UniProt P02941, E302Q/Q309E); assay: in vitro receptor-coupled kinase assay, attractant titration, QQEE receptor; type: biochemical, S. typhimurium
[7] = molecular target: aspartate receptor EQQE receptor–kinase signaling complex (Salmonella typhimurium, UniProt P02941, E302Q/Q295E); assay: in vitro receptor-coupled kinase assay, attractant titration, EQQE receptor; type: biochemical, S. typhimurium
[8] = molecular target: aspartate receptor QEEQ receptor–kinase signaling complex (Salmonella typhimurium, UniProt P02941, E491Q/Q309E); assay: in vitro receptor-coupled kinase assay, attractant titration, QEEQ receptor; type: biochemical, S. typhimurium
[9] = molecular target: aspartate receptor EQEQ receptor–kinase signaling complex (Salmonella typhimurium, UniProt P02941, E302Q/E491Q/Q295E/Q309E); assay: in vitro receptor-coupled kinase assay, attractant titration, EQEQ receptor; type: biochemical, S. typhimurium
[10] = molecular target: aspartate receptor EEQQ receptor–kinase signaling complex (Salmonella typhimurium, UniProt P02941, E491Q/Q295E); assay: in vitro receptor-coupled kinase assay, attractant titration, EEQQ receptor; type: biochemical, S. typhimurium
[11] = molecular target: aspartate receptor QQQE receptor–kinase signaling complex (Salmonella typhimurium, UniProt P02941, E302Q); assay: in vitro receptor-coupled kinase assay, attractant titration, QQQE receptor; type: biochemical, S. typhimurium
[12] = molecular target: aspartate receptor QQEQ receptor–kinase signaling complex (Salmonella typhimurium, UniProt P02941, E302Q/E491Q/Q309E); assay: in vitro receptor-coupled kinase assay, attractant titration, QQEQ receptor; type: biochemical, S. typhimurium
[13] = molecular target: aspartate receptor QEQQ receptor–kinase signaling complex (Salmonella typhimurium, UniProt P02941, E491Q); assay: in vitro receptor-coupled kinase assay, attractant titration, QEQQ receptor; type: biochemical, S. typhimurium
[14] = molecular target: aspartate receptor EQQQ receptor–kinase signaling complex (Salmonella typhimurium, UniProt P02941, E302Q/E491Q/Q295E); assay: in vitro receptor-coupled kinase assay, attractant titration, EQQQ receptor; type: biochemical, S. typhimurium
[15] = molecular target: aspartate receptor QQQQ receptor–kinase signaling complex (Salmonella typhimurium, UniProt P02941, E302Q/E491Q); assay: in vitro receptor-coupled kinase assay, attractant titration, QQQQ receptor; type: biochemical, S. typhimurium
[16] = molecular target: aspartate receptor–kinase signaling complex (Salmonella enterica subsp. enterica serovar Typhimurium, UniProt P02941); type: biochemical, S. typhimurium; conditions: pure off-state, extrapolated from the correlation

Structure (SMILES): N[C@@H](CC(=O)O)C(=O)O [L-aspartate]
- free energy driving force toward the off-state on binding (QQQQ receptor): exceeding 8 kcal mol^−1

Structure (SMILES): CC(N)(CC(=O)O)C(=O)O (racemic) [α-methyl-aspartate, α-methyl-D,L-aspartate]
- IC50 [1]: 9 ± 1 µM
- Measured Hill coefficient ([1]; QEEE receptor, attractant titration, Hill fit): 1.7 ± 0.1
- IC50 [2]: 16 ± 4 µM
- Measured Hill coefficient ([2]; EQEE receptor, attractant titration, Hill fit): 1.6 ± 0.4
- IC50 [3]: 23 ± 2 µM
- Measured Hill coefficient ([3]; EEQE receptor, attractant titration, Hill fit): 1.8 ± 0.1
- IC50 [4]: 9 ± 3 µM
- Measured Hill coefficient ([4]; EEEQ receptor, attractant titration, Hill fit): 1.1 ± 0.4
- IC50 [5]: 23 ± 4 µM
- Measured Hill coefficient ([5]; QEQE (wild type) receptor, attractant titration, Hill fit): 1.8 ± 0.1
- IC50 [6]: 31 ± 2 µM
- Measured Hill coefficient ([6]; QQEE receptor, attractant titration, Hill fit): 2.2 ± 0.2
- IC50 [7]: 14 ± 2 µM
- Measured Hill coefficient ([7]; EQQE receptor, attractant titration, Hill fit): 2.1 ± 0.3
- IC50 [8]: 19 ± 2 µM
- Measured Hill coefficient ([8]; QEEQ receptor, attractant titration, Hill fit): 2.4 ± 0.5
- IC50 [9]: 14 ± 1 µM
- Measured Hill coefficient ([9]; EQEQ receptor, attractant titration, Hill fit): 2.9 ± 0.3
- IC50 [10]: 19 ± 2 µM
- Measured Hill coefficient ([10]; EEQQ receptor, attractant titration, Hill fit): 1.9 ± 0.2
- IC50 [11]: 98 ± 4 µM
- Measured Hill coefficient ([11]; QQQE receptor, attractant titration, Hill fit): 3.3 ± 0.4
- IC50 [12]: 54 ± 6 µM
- Measured Hill coefficient ([12]; QQEQ receptor, attractant titration, Hill fit): 2.0 ± 0.5
- IC50 [13]: 62 ± 3 µM
- Measured Hill coefficient ([13]; QEQQ receptor, attractant titration, Hill fit): 2.2 ± 0.3
- IC50 [14]: 39 ± 4 µM
- Measured Hill coefficient ([14]; EQQQ receptor, attractant titration, Hill fit): 2.0 ± 0.3
- IC50 [15]: 97 ± 4 µM
- Measured Hill coefficient ([15]; QQQQ receptor, attractant titration, Hill fit): 2.2 ± 0.2
- K1/2 of the off-state (inactivated conformation) [16]: micromolar to submicromolar range
- K1/2 of the off-state (inactivated conformation) ([16]; listed as α-methyl aspartate): submicromolar to micromolar range

Reference: publication PMC2229510 (The Journal of General Physiology, 2001)
